Data set [1] in a line: Metabolic stability in human liver microsomes assessed as intrinsic clearance. It counts as ADME, Microsome. The settings on record: for microsomal CLint: liver microsomes, read-out: CLH; for microsomal intrinsic clearance: microsomes.
Data set [2] relates to Plasmodium falciparum. Put plainly: Antiplasmodial activity against Plasmodium falciparum W2 infected in human erythrocytes assessed as inhibition of parasitic growth incubated for 72 hrs by YOYO-1 staining based FACScalibur flow cytometry analysis. It counts as functional, organism-based. The conditions noted are these: W2, Erythrocyte. In a few lines:
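P. falciparum W2 grown at 2% hematocrit in RPMI 1640 with 0.5% AlbuMAX II, 0.1 mM hypoxanthine and 25 mM HEPES pH 7.4, at 37 °C under 5% O2/5% CO2/90% N2. Twelve concentrations (3-fold steps, 10 μM to 0.06 nM) or DMSO, 72 h. Cells fixed in 2% formaldehyde, permeabilized, stained with 25 nM YOYO-1 (≥24 h, 4 °C). Parasitemia by flow cytometry on 5 × 10^4 cells. IC50 from 3 replicates.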
On the technique in general: Flow cytometry measures light scatter and fluorescence of single cells or particles in a stream.

Data set [3] concerns Plasmodium berghei. The experiment in a line: Antiplasmodial activity against Plasmodium berghei infected in female Swiss Webster mouse model assessed as survival at 10 mg/kg, po administered once daily for 2 days and measured upto 30 days. The data set is classed as functional. The settings on record: time 30 day. The method, boiled down: (§1)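 Female Swiss Webster mice (~20 g) infected ip with 10^6 P. berghei-infected erythrocytes from a donor mouse. Dosing by oral gavage once daily for 1–2 days starting 1 h post-inoculation, in 10% DMSO/50% PEG400/40% of 20% HP-β-CD in water. Five mice per arm. Daily Giemsa smears from day 7, counting infected cells per 1000 erythrocytes. Body weight tracked. Euthanasia at >50% parasitemia or >15% weight loss. Followed to day 30; cure means no parasitemia at day 30. Survival reported as the day of the longest-surviving mouse.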

Data set [4] deals with Plasmodium berghei. Put plainly: Antiplasmodial activity against Plasmodium berghei infected in female Swiss Webster mouse model assessed as cure rate at 40 mg/kg, po measured upto 30 days relative to control. It counts as functional. The settings on record: time <= 30 day.
Data set [5] concerns Plasmodium berghei. Put plainly: Antiplasmodial activity Plasmodium berghei ANKA infected in female NMRI mouse model assessed as cure rate at 10 mg/kg, po administered as three consecutive dose daily for 24 to 72 hrs post infection by giemsa staining based microscopy analysis relative to control. The data set is classed as functional. The settings on record: time 24-72 hrs.

A short description of data set [6]: Toxicity in female Swiss Webster mouse infected with Plasmodium berghei assessed as drug tolerance at 10 mg/kg, po administered once daily for 2 days and measured upto 30 days. The settings on record: in vivo, 720 h, time 30 day. It counts as organism-based. The method, boiled down: as §1
A short description of data set [7]: Oral bioavailability in rat at 17.4 mg/kg by LC-MS analysis. The data set is classed as ADME, organism-based. The conditions noted are these: in vivo.
Data set [8] in a line: Solubility of the compound in PBS buffer at pH 7.4 at 2 mg/ml incubated for 5 to 6 hrs by LC-MS analysis. The data set is classed as physicochemical. The settings on record: time 5-6 hrs.
A short description of data set [9]: Volume of distribution at steady state in male CD1 mouse at 3 mg/kg, iv measured upto 24 hrs. The data set is classed as ADME, organism-based. The settings on record: in vivo. In a few lines:
(§2)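 Male CD1 mice, n = 3 per group, dosed IV at 3 mg/kg or PO at 10 mg/kg in 10% DMSO/50% PEG400/40% of 20% HP-β-CD in water. Samples below the limit of quantitation excluded from parameters and mean concentrations.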

Data set [10] is described as follows: Toxicity in female Swiss Webster mouse infected with Plasmodium berghei assessed as drug tolerance at 20 mg/kg, […]. The data set is classed as organism-based. The settings on record: in vivo, po.
Data set [11] is described as follows: Oral bioavailability in male CD1 mouse at 10 mg/kg measured upto 24 hrs. The data set is classed as ADME, organism-based. The conditions noted are these: in vivo. The method, boiled down: as §2
Data set [12] in a line: Clearance in male CD1 mouse at 3 mg/kg, iv measured upto 24 hrs. It counts as ADME, organism-based. The settings on record: in vivo. In a few lines: as §2
A short description of data set [13]: AUClast in male CD1 mouse at 10 mg/kg, po measured upto 24 hrs. The data set is classed as ADME, organism-based. The settings on record: in vivo. In a few lines: as §2
The subject of data set [14] is Plasmodium berghei. Put plainly: Antiplasmodial activity against Plasmodium berghei infected in female Swiss Webster mouse model assessed as survival at 20 mg/kg, po administered once daily for 1 day.
A short description of data set [15]: Half life in male CD1 mouse at 10 mg/kg, po measured upto 24 hrs. It counts as ADME, organism-based. The settings on record: in vivo.
The test system of data set [16] is Plasmodium berghei. Put plainly: Antiplasmodial activity against Plasmodium berghei infected in female Swiss Webster mouse model assessed as survival at 20 mg/kg, po […]. It counts as functional. The method, boiled down: as §1
Data set [17] in a line: Solubility of the compound in PBS buffer at pH 7.4. It counts as physicochemical.
The test system of data set [18] is Plasmodium berghei. Put plainly: Antiplasmodial activity against Plasmodium berghei infected in female Swiss Webster mouse model assessed as reduction in parasitemia at 20 mg/kg, po administered once daily for 2 days and measured upto 30 days by giemsa staining based microscopic analysis. It counts as functional, organism-based. The conditions noted are these: time 30.0 day. The method, boiled down: as §1

In data set [19] the test system is Plasmodium berghei. The experiment in a line: Antiplasmodial activity against Plasmodium berghei infected in female Swiss Webster mouse model assessed as reduction in parasitemia at 20 mg/kg, po administered as a single dose and monitored for 30 days by giemsa staining based microscopic analysis. The conditions noted are these: time 30.0 day.
Data set [20] in a line: Toxicity in female Swiss Webster mouse infected with Plasmodium berghei assessed as drug tolerance at 4 mg/kg, po administered once daily for 2 days and measured upto 30 days. The data set is classed as organism-based. The settings on record: in vivo, 720 h, time 30 day. The method, boiled down: as §1
Data set [21] concerns Plasmodium berghei. Put plainly: Antiplasmodial activity against Plasmodium berghei infected in female Swiss Webster mouse model assessed as survival at 4 mg/kg, po administered once daily for 2 days and measured upto 30 days. It counts as functional. The conditions noted are these: time 30 day. The method, boiled down:
as §1

Data set [22] is described as follows: Toxicity in female Swiss Webster mouse infected with Plasmodium berghei assessed as drug tolerance at 50 mg/kg, […]. The data set is classed as organism-based. The settings on record: in vivo, po. The method, boiled down:
as §1

For data set [23], the system named is Plasmodium berghei. Put plainly: Antiplasmodial activity against Plasmodium berghei infected in female Swiss Webster mouse model assessed as survival at 50 mg/kg, […]. The settings on record: route po. The data set is classed as functional. The method, boiled down: as §1

In brackets after ≈: the same amount, converted by molar mass. Activity calls are given as the source filed them. The rule behind the calls is not given here.

In general, EC50 refers to the concentration giving half of the maximal effect. With `NC1(CNC(=O)O[C@@H]2CCC[C@]3(C2)OOC2(O3)C3CC4CC(C3)CC2C4)CC1` (some centres undefined), in [1], the microsomal CLint came to 41.7 µL/min/mg. Also, the concentration giving a half-maximal response (EC50) in data set [2] turned out to be 1.5 nM.

As usually defined, the bioavailability is the share of a dose that reaches the circulation, judged against a reference dose that is usually intravenous. Higher therefore signals much systemic uptake. In general, solubility refers to the concentration that dissolves in the medium under given conditions. The low end stands for little dissolved substance, the high end for much dissolved substance. For the compound `CC(C)(N)CNC(=O)C[C@H]1CC[C@]2(CC1)OO[C@]1(O2)C2CC3CC(C2)CC1C3`, the Survival in data set [3] was determined as 14 days. The Activity in [4] is listed as 100%; in data set [5] it was 67%; in [6], “Non-Toxic”. Also, the microsomal CLint in data set [1] was less than 7 µL/min/mg. In [7], the bioavailability was determined as 35%. Moreover, the solubility in data set [8] turned out to be 504 µM (≈ 198 µg/mL).

Usually Vdss stands for a proportionality between amount in the body and measured concentration, not a real space. In [9], `CC(C)(N)CNC(=O)O[C@@H]1CCC[C@]2(C1)OOC1(O2)C2CC3CC(C2)CC1C3` (some centres undefined) yielded a Vdss of 2.79 L/kg. Also, the Activity entry in data set [10] is “Non-Toxic”. In addition, in [1], the microsomal CLint was 12.8 µL/min/mg. Also, the F in data set [11] worked out at 39.3%. In addition, in data set [12], the CL came out at 108 mL/min/kg. In addition, the AUClast in [13] is 555 ng·h/mL. The Survival in data set [14] came to 12 days. This compound also returned a t1/2 in data set [15] of 2.09 h.

Take “(S,S)-dispiro[adamantane-2,3'-[1,2,4]trioxolane-5',1''-cyclohexan]-3''-yl-piperidine-1-carboxylate”: the Survival in data set [16] was 7 days.

In the case of `NCC1CCN(C(=O)O[C@@H]2CCC[C@]3(C2)OOC2(O3)C3CC4CC(C3)CC2C4)CC1` (some centres undefined), in [4], the Activity was 20%.

The kinetic solubility is solubility judged after dilution from a stock solution rather than from solid. On to `N[C@@H]1CCN(C(=O)O[C@@H]2CCC[C@]3(C2)OOC2(O3)C3CC4CC(C3)CC2C4)C1` (some centres undefined), for which the kinetic solubility in data set [17] was 167 µM (≈ 65.5 µg/mL). In [4], the Activity amounted to 20%. Moreover, the microsomal intrinsic clearance in [1] is 45.8 µL/min/mg.

With `NCCC1CCN(C(=O)O[C@@H]2CCC[C@]3(C2)OOC2(O3)C3CC4CC(C3)CC2C4)CC1` (some centres undefined), the Activity in [4] stood at 20%.

In turn, `CC(C)(N)CNC(=O)O[C@H]1CCC[C@@]2(C1)OOC1(O2)C2CC3CC(C2)CC1C3` (some centres undefined) registered a solubility (kinetic) in data set [17] of 174 µM (≈ 68.6 µg/mL). This compound also returned a Vdss in data set [9] of 2.5 L/kg. For the same compound, the outcome in data set [18] was Active. The Activity entry in data set [10] and in [6] was “Non-Toxic” in each case. Further, the Survival in data set [3] amounted to 30 days; in data set [14] it was 20 days. The microsomal CLint in data set [1] was less than 11.5 µL/min/mg. Further, the F in data set [11] stood at 38.9%. The compound also came in with a CL in [12] of 77 mL/min/kg. This compound yielded an AUClast in [13] of 818 ng·h/mL. The t1/2 in data set [15] was 1.44 h.

Consider `c1cc([C@H]2CC[C@]3(CC2)OO[C@]2(O3)C3CC4CC(C3)CC2C4)ccc1OCCN1CCOCC1`, for which the result in [19] was Active. Also, in [14], the Survival stood at 30 days. The same compound registered a solubility in data set [8] of 0.181 µM (≈ 0.085 µg/mL).

On to `NCCNC(=O)O[C@H]1CCC[C@@]2(C1)OOC1(O2)C2CC3CC(C2)CC1C3` (some centres undefined), for which the kinetic solubility in [17] stood at 144 µM (≈ 52.8 µg/mL). This compound had a volume of distribution (Vdss) in [9] of 2.33 L/kg. In addition, the outcome in data set [18] was Active. Besides, the Survival in data set [3] came out at 30 days. Also, the microsomal intrinsic clearance in data set [1] worked out at 23.1 µL/min/mg. Further, the F in data set [11] is 43.1%. The same compound returned a CL in data set [12] of 66 mL/min/kg. The compound further registered an AUClast in [13] of 1038 ng·h/mL. The Activity entry in [6] is given as “Non-Toxic”. For the same compound, in data set [15], the t1/2 is 1.66 h.

Regarding `NC1(CNC(=O)O[C@H]2CCC[C@@]3(C2)OOC2(O3)C3CC4CC(C3)CC2C4)CC1` (some centres undefined), the kinetic solubility in data set [17] was found to be 143 µM (≈ 56.1 µg/mL). The Activity entry in [10] and in data set [6] was “Non-Toxic” in each case. For the same compound, the Survival in data set [3] and in data set [14] was 11 days each time. In data set [1], the microsomal intrinsic clearance was found to be 37.4 µL/min/mg.

As to `NC1CCN(C(=O)O[C@@H]2CCC[C@]3(C2)OOC2(O3)C3CC4CC(C3)CC2C4)CC1` (some centres undefined), in data set [17], the kinetic solubility is 145 µM (≈ 58.9 µg/mL). The Activity result in data set [20] is given as “Non-Toxic”; in [10] it was “Non-Toxic”; in data set [4], 20%; in [22] it was “Non-Toxic”; in [6] it was “Non-Toxic”. In addition, the Survival was found to be 12 days in data set [3], 11 days in [21], 12 days in data set [23] and 11 days in [14].

The values above are taken from ChEMBL document CHEMBL6071188, “Synthesis and In Vivo Profiling of Desymmetrized Antimalarial Trioxolanes with Diverse Carbamate Side Chains” (ACS Med Chem Lett, 2024).
